Measured values from ChEMBL document CHEMBL1938334, “Quinoline tricyclic derivatives. Design, synthesis and evaluation of the antiviral activity of three new classes of RNA-dependent RNA polymerase inhibitors” (Bioorg Med Chem, 2011).

Assays:
[1] = Cytotoxicity against human MRC5 cells after 96 hrs by MTT assay; format: cell-based
In short: (§1)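 Cells were seeded at 1×10^5 cells/mL: leukaemia/lymphoma lines in RPMI-1640, solid tumour and fibroblast lines in specific media, all with 10% FCS. Serial compound dilutions were applied for 96 h at 37 °C, 5% CO2, under conditions allowing controls at least three rounds of multiplication. Viability was read by MTT. CC50 by linear regression. Mean of three determinations.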

[2] = tested on: Yellow fever virus; assay: Antiviral activity against Yellow fever virus 17D Stamaril Pasteur J07B01 infected in hamster BHK21 cells assessed as inhibition of virus-induced cytopathogenicity after 3 to 4 days by MTT assay; format: functional, cell-based; conditions: Stamaril Pasteur J07B01, BHK-21
In short: (§2)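 Host cells were seeded in 96-well plates at 3×10^4 cells/well (MDBK) or 5×10^4 cells/well (BHK-21) and grown to confluent monolayers overnight. They were infected at m.o.i. 0.01 in maintenance MEM with 0.5% inactivated FBS. Serial compound dilutions were added after 1 h. Viability was read by MTT after 3–4 days at 37 °C. EC50 was taken by linear regression against untreated controls. Mean of three determinations.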

[3] = tested on: Vesicular stomatitis Indiana virus; assay: Antiviral activity against clinical isolate Vesicular stomatitis Indiana virus infected in african green monkey Vero 76 cells assessed as reduction of virus-induced plaque formation after 2 days using crystal violet staining; format: functional, organism-based; conditions: 48 h
[4] = tested on: Coxsackievirus B5; assay: Antiviral activity against Human coxsackievirus B5 Ohio-1 infected in african green monkey Vero 76 cells assessed as reduction of virus-induced plaque formation after 3 days using crystal violet staining; format: functional, organism-based; conditions: Enterovirus B, Ohio-1, Vero, 72 h
[5] = tested on: Reovirus sp.; assay: Antiviral activity against Reovirus type-1 3651 infected in hamster BHK21 cells assessed as inhibition of virus-induced cytopathogenicity after 3 to 4 days by MTT assay; format: functional, organism-based; conditions: Reovirus sp., 3651, BHK-21; in short: as §2
[6] = Inhibition of HCV1b BK 6xHis-tagged recombinant NS5B Cdelta 21 RNA dependent RNA polymerase expressed in Escherichia coli (DE3) using GTP as substrate preincubated for 30 mins before substrate addition measured after 120 mins by fluorescence assay; parameters: species or system Hepatitis C virus (isolate BK)
In short: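 His-tagged NS5B (BVDV C-terminal Δ24; HCV1b Δ21) from E. coli Rosetta 2(DE3)pLysS, Ni-NTA purified, 500–600 ng per 20 μL. The template was poly(rC) 10 μg/mL and the primer oligo(rG)12 0.1 μg/mL, with GTP 80 μM. Buffer: 20 mM Tris pH 7.0, 0.5 mM MnCl2 or 5 mM MgCl2, 5% DMSO. Enzyme/drug 30 min at RT, then GTP added; 120 min at 37 °C (BVDV) or 25 °C (HCV). Read-out was dsRNA dye fluorescence (ex 480/em 520). IC50 from dose–response fits.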

[7] = tested on: Human orthopneumovirus; assay: Antiviral activity against Human respiratory syncytial virus A2 infected in african green monkey Vero 76 cells assessed as reduction of virus-induced plaque formation after 5 days using crystal violet staining; format: functional, organism-based; conditions: 120 h
[8] = tested on: CCRF-CEM; assay: Cytotoxicity against human CCRF-CEM cells after 96 hrs by MTT assay; format: functional; in short: as §1
[9] = tested on: DU-145; assay: Cytotoxicity against human DU145 cells after 96 hrs by MTT assay; format: functional; conditions: DU-145, 96 h; in short: as §1
[10] = tested on: Hepatitis C virus; assay: Antiviral activity against HCV1b infected in human GS4.1 cells assessed as inhibition of virus-induced cytopathogenicity by measuring viral NS4A protein level after 72 hrs by ELISA; format: functional, organism-based, Hepacivirus hominis; conditions: genotype 1b
In short: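 GS4.1 cells are Huh-7 cells carrying a genotype 1b subgenomic replicon, kept in 0.5 mg/mL G418. They were seeded at 7.5×10^3 cells/well with two-fold serial dilutions of compound (top 75 μM) and incubated 72 h at 37 °C. Huh-7 cells without the replicon served as negative control. NS4A was measured by cell ELISA with anti-NS4A mAb A-236, peroxidase and o-phenylenediamine, A492. EC50 came from four-parameter sigmoidal fit.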

[11] = tested on: SK-MES-1; assay: Cytotoxicity against human SKMES1 cells after 96 hrs by MTT assay; format: functional; conditions: SK-MES-1, 96 h; in short: as §1
[12] = Cytotoxicity against MDBK cells after 48 to 96 hrs by MTT assay; format: cell-based, Bos taurus; conditions: cattle
In short: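 MDBK seeded at 6×10^5 and BHK at 1×10^6 cells/mL in MEM-Earle's with L-glutamine, 1 mM pyruvate, kanamycin, plus 10% horse serum (MDBK) or 10% FBS (BHK). Cells were grown at 37 °C, 5% CO2 with serial compound dilutions (DMSO stocks diluted in medium). Viability by MTT after 48–96 h. CC50 was taken by linear regression versus untreated controls; three independent determinations.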

[13] = tested on: WIL2-NS; assay: Cytotoxicity against human WIL2-NS cells after 96 hrs by MTT assay; format: functional; in short: as §1
[14] = tested on: MCF7; assay: Cytotoxicity against human MCF7 cells after 96 hrs by MTT assay; format: functional; conditions: MCF7, 96 h; in short: as §1
[15] = tested on: CCRF-SB; assay: Cytotoxicity against human CCRF-SB cells after 96 hrs by MTT assay; format: functional; in short: as §1
[16] = tested on: Poliovirus 1; assay: Antiviral activity against Human poliovirus 1 strain Sabin Chat infected in african green monkey Vero 76 cells assessed as virus-induced reduction of plaque formation after 2 days using crystal violet staining; format: functional, cell-based; conditions: Enterovirus C, 48 h
[17] = Selectivity index, ratio of EC50 for Bovine viral diarrhea virus 1-NADL to CC50 for MDBK cells
In short: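 CC50 was measured in mock-infected MDBK cells seeded at 6×10^5 cells/mL in MEM-E with 10% horse serum and treated with serial compound dilutions for 48–96 h; viability by MTT. EC50 came from BVDV NADL CPE protection in MDBK cells at m.o.i. 0.01, 3–4 days, MTT. Both were obtained by linear regression.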

[18] = tested on: SK-MEL-28; assay: Cytotoxicity against human SK-MEL-28 cells after 96 hrs by MTT assay; format: functional; conditions: SK-MEL-28, 96 h; in short: as §1
[19] = tested on: Human alphaherpesvirus 1; assay: Antiviral activity against Human herpesvirus 1 strain KOS infected in african green monkey Vero 76 cells assessed as reduction of virus-induced plaque formation after 3 days using crystal violet staining; format: functional, organism-based; conditions: Human alphaherpesvirus 1, KOS, 72 h
[20] = Selectivity index, […] for human GS4.1 cells
In short: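 Both values come from GS4.1 replicon cells treated 72 h with two-fold serial dilutions (top 75 μM). EC50 was from NS4A ELISA with a four-parameter sigmoidal fit. CC50 was from a tetrazolium-based Aqueous One cell proliferation readout.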

[21] = Antiviral activity against Vaccinia virus Lister Elstree infected in african green monkey Vero 76 cells assessed as reduction of virus-induced plaque formation after 3 days using crystal violet staining; format: functional, cell-based; conditions: 72 h
[22] = Inhibition of Bovine viral diarrhea virus 1-NADL recombinant NS5B Cdelta 21 RNA dependent RNA polymerase expressed in Escherichia coli (DE3) using GTP as substrate preincubated for 30 mins before substrate addition measured after 120 mins by fluorescence assay
[23] = Cytotoxicity against human GS4.1 cells; format: cell-based
In short: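 Huh-7 cells carrying HCV genotype 1b subgenomic replicon, grown in D-MEM/10% FBS with 0.5 mg/mL G418. Seeded at 7.5×10^3 cells/well with two-fold serial dilutions (top 75 μM), incubated 72 h at 37 °C. Viability by MTS-type Cell Titer 96 Aqueous One reagent; CC50 from % cytotoxicity versus concentration curves.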

`O=[N+]([O-])c1ccc(-c2nc3cc4cccnc4c(Cl)c3[nH]2)cc1` gave a CC50 at 96 h [1] of over 100 µM, an EC50 [2] of over 100 µM and an EC50 [3] of over 100 µM. The EC50 [4] was over 100 µM, the EC50 [5] was over 100 µM and the IC50 [6] was 8 µM. The EC50 [7] was over 100 µM, the CC50 [8] was 49 µM and the CC50 [9] was over 100 µM. The EC50 [10] was 3.1 µM, the CC50 [11] was over 100 µM and the CC50 [12] was over 100 µM. It also gave a CC50 [13] of over 100 µM, a CC50 [14] of over 100 µM and a CC50 [15] of over 100 µM. The EC50 [16] was over 100 µM, the “Selectivity Index” value [17] was over 100 and the CC50 [18] was over 100 µM. For the same molecule, the EC50 [19] was 44 µM, the “Selectivity Index” value [20] was 4 and the EC50 [21] was over 100 µM. It also gave an IC50 [22] of 0.06 µM and a CC50 [23] of 12 µM.
